Converted amounts (≈) assume the structure as drawn. Where only a bound is given, the exact number is not on record here.

For the first data set, the system named is Plasmodium falciparum. As to the kind of experiment: Antiplasmodial activity against multidrug-sensitive asexual blood stage Plasmodium falciparum NF54 strain assessed as reduction in parasite growth after 72 hrs by NBT reagent based LDH assay. It is filed as functional, organism-based. The conditions noted are these: NF54, 72 h.
As to `CN1CCN(C2CCN(c3nccc4[nH]c(-c5cccc(OC(F)(F)F)c5)nc34)CC2)CC1`, the IC50 was 64 nM.
The same measure, in the same setting: in the case of `CN1CCN(C(=O)C2CCN(c3nccc4[nH]c(-c5ccc(F)c(F)c5)nc34)CC2)CC1` it was 100 nM; in that of `Cn1ccnc1N1CCN(CC2CCN(c3nccc4[nH]c(-c5cc(F)cc(F)c5)nc34)CC2)CC1`, 29 nM.
On the same count and under the same terms, in the case of `CN1CCCN(c2nccc3[nH]c(-c4ccc(F)c(F)c4)nc23)CC1` it was 61 nM; in that of `CN1CCN(CC2CCN(c3nccc4[nH]c(-c5cccc(OC(F)(F)F)c5)nc34)CC2)CC1`, < 20 nM; in that of `CN1CCN(C2CCN(c3nccc4[nH]c(-c5ccc(F)c(F)c5)nc34)CC2)CC1`, 46 nM.

In the next data set the test system is Plasmodium falciparum. Put plainly: Antiplasmodial activity against multidrug-resistant asexual blood stage Plasmodium falciparum K1 strain assessed as reduction in parasite growth after 72 hrs by NBT reagent based LDH assay. The class given is functional, organism-based. The conditions noted are these: K1, 72 h. The method, boiled down:
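Asexual blood-stage K1 (multidrug-resistant) parasites were read out by the parasite lactate dehydrogenase (pLDH) assay. […] Most individual values varied less than 2× (maximum 3×).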
For `CN1CCN(C2CCN(c3nccc4[nH]c(-c5cccc(OC(F)(F)F)c5)nc34)CC2)CC1`, the IC50 was 91 nM.
The same measure, in the same setting: in the case of `CN1CCN(C(=O)C2CCN(c3nccc4[nH]c(-c5ccc(F)c(F)c5)nc34)CC2)CC1` it was 380 nM.
The same measure, in the same setting: in the case of `Cn1ccnc1N1CCN(CC2CCN(c3nccc4[nH]c(-c5cc(F)cc(F)c5)nc34)CC2)CC1` it was 53 nM; in that of `CN1CCCN(c2nccc3[nH]c(-c4ccc(F)c(F)c4)nc23)CC1`, 100 nM; in that of `CN1CCN(CC2CCN(c3nccc4[nH]c(-c5cccc(OC(F)(F)F)c5)nc34)CC2)CC1`, 12 nM.
Still for that read-out and setting: in the case of `CN1CCN(C2CCN(c3nccc4[nH]c(-c5ccc(F)c(F)c5)nc34)CC2)CC1` it was 220 nM.

Test system in another data set: not listed separately
Put plainly: Aqueous solubility of compound in phosphate buffer saline at pH 6.5 incubated for 20 hrs under shaking condition by shake-flask method based HPLC-DAD analysis. The settings on record: phosphate buffered saline. The class given is physicochemical. In short, it runs like this: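 Equilibrium aqueous solubility was measured at pH 6.5 using a miniaturized shake-flask method.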
`CN1CCN(C2CCN(c3nccc4[nH]c(-c5cccc(OC(F)(F)F)c5)nc34)CC2)CC1` came in with a thermodynamic solubility at 20 h of 190 µM (≈ 87.5 µg/mL).
For the molecule `CN1CCN(C(=O)C2CCN(c3nccc4[nH]c(-c5ccc(F)c(F)c5)nc34)CC2)CC1`, the thermodynamic solubility at 20 h came out at 200 µM (≈ 88.1 µg/mL).
For the molecule `Cn1ccnc1N1CCN(CC2CCN(c3nccc4[nH]c(-c5cc(F)cc(F)c5)nc34)CC2)CC1`, the solubility (thermodynamic) at 20 h was 135 µM (≈ 66.5 µg/mL).
Regarding `CN1CCCN(c2nccc3[nH]c(-c4ccc(F)c(F)c4)nc23)CC1`, the solubility (thermodynamic) at 20 h was 170 µM (≈ 58.4 µg/mL).
The same measure, in the same setting: in the case of `CN1CCN(CC2CCN(c3nccc4[nH]c(-c5cccc(OC(F)(F)F)c5)nc34)CC2)CC1` it was 200 µM (≈ 94.9 µg/mL).
In turn, `CN1CCN(C2CCN(c3nccc4[nH]c(-c5ccc(F)c(F)c5)nc34)CC2)CC1` came in with a solubility (thermodynamic) at 20 h of 130 µM (≈ 53.6 µg/mL).

The subject of the next data set is CHO. As to the kind of experiment: Cytotoxicity against CHO cells assessed as reduction in cell viability by MTT assay. The class given is cell-based, Cricetulus griseus. The conditions noted are these: chinese hamster. In short, it runs like this: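 Cytotoxicity was measured in Chinese hamster ovary (CHO) cells and reported as CC50. The selectivity index is CC50 divided by NF54 IC50.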
Background: Tetrazolium assays rely on reduction of a dye to a coloured formazan, in cell work by metabolically active cells.
For `CN1CCN(C2CCN(c3nccc4[nH]c(-c5cccc(OC(F)(F)F)c5)nc34)CC2)CC1`, the CC50 worked out at 3000 nM.
Still for that read-out and setting: in the case of `CN1CCN(C(=O)C2CCN(c3nccc4[nH]c(-c5ccc(F)c(F)c5)nc34)CC2)CC1` it was > 50000 nM; in that of `Cn1ccnc1N1CCN(CC2CCN(c3nccc4[nH]c(-c5cc(F)cc(F)c5)nc34)CC2)CC1`, 33000 nM.
As to `CN1CCCN(c2nccc3[nH]c(-c4ccc(F)c(F)c4)nc23)CC1`, the CC50 was 14000 nM.
With `CN1CCN(CC2CCN(c3nccc4[nH]c(-c5cccc(OC(F)(F)F)c5)nc34)CC2)CC1`, the cytotoxic concentration (CC50) is 950 nM.
The same measure, in the same setting: in the case of `CN1CCN(C2CCN(c3nccc4[nH]c(-c5ccc(F)c(F)c5)nc34)CC2)CC1` it was 5000 nM.

In a further data set the target is Voltage-gated inwardly rectifying potassium channel KCNH2 (Homo sapiens, UniProt Q12809). Put plainly: Inhibition of human ERG by patch clamp method.
Chain of Voltage-gated inwardly rectifying potassium channel KCNH2 (Q12809 whole entry): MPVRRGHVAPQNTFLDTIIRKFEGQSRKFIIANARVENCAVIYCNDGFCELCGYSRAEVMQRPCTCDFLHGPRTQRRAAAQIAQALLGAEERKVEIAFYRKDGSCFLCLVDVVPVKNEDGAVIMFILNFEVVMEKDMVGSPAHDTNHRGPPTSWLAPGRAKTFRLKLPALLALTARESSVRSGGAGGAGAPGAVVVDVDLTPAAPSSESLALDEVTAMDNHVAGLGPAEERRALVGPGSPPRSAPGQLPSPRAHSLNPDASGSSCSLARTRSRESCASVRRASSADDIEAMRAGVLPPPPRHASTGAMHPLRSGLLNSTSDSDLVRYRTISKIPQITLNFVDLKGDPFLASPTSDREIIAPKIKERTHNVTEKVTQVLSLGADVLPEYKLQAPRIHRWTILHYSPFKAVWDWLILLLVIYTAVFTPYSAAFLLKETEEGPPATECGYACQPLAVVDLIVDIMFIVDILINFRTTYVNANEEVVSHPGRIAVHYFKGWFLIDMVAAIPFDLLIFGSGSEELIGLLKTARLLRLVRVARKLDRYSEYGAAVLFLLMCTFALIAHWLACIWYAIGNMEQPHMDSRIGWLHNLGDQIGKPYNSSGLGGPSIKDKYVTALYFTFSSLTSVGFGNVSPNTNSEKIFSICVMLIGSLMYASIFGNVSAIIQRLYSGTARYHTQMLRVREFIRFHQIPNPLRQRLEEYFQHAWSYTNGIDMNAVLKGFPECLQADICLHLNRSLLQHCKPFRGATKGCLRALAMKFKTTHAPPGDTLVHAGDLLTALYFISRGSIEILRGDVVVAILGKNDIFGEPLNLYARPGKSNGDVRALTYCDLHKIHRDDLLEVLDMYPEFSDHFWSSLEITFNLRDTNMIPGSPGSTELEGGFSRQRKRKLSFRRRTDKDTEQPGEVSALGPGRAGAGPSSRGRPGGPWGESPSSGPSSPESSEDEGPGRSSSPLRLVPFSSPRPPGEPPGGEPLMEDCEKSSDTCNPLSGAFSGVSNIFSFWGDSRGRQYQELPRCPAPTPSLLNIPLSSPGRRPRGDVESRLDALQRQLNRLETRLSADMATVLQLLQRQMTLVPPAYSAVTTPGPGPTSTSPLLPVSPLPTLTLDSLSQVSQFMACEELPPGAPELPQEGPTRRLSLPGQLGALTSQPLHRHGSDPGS
Details: not given
(In general: The patch-clamp technique gives a direct electrical read-out from membranes.)
For `CN1CCN(C(=O)C2CCN(c3nccc4[nH]c(-c5ccc(F)c(F)c5)nc34)CC2)CC1`, the IC50 amounted to 12000 nM.
On the same count and under the same terms, in the case of `CN1CCCN(c2nccc3[nH]c(-c4ccc(F)c(F)c4)nc23)CC1` it was 400 nM.

Test system in another data set: not listed separately
As to the kind of experiment: Apparent intrinsic clearance in mouse liver microsomes at 0.1 uM in presence of NADPH by LC-MS/MS analysis.
Details: not given
The class given is ADME, Microsome. The method, boiled down: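 Compound was incubated with mouse liver microsomes for 30 min. Apparent intrinsic clearance (CL_int,app) is reported in μL/min/mg.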
On the technique in general: Liver microsomes are vesicles of endoplasmic reticulum, rich in cytochrome P450 enzymes.
For the molecule `CN1CCCN(c2nccc3[nH]c(-c4ccc(F)c(F)c4)nc23)CC1`, the CLH was 145 µL/min/mg.

Test system in another data set: not listed separately
Put plainly: Selectivity index, ratio of CC50 for cytotoxicity against CHO cells assessed as reduction in cell viability to IC50 for antiplasmodial activity against multidrug-sensitive Plasmodium falciparum NF54 assessed as reduction in parasite growth. The conditions noted are these: hamster, read-out: Ratio CC50/IC50. It is filed as toxicity, cell-based.
With `CN1CCN(C2CCN(c3nccc4[nH]c(-c5cccc(OC(F)(F)F)c5)nc34)CC2)CC1`, the selectivity ratio was determined as 47.
As for `Cn1ccnc1N1CCN(CC2CCN(c3nccc4[nH]c(-c5cc(F)cc(F)c5)nc34)CC2)CC1`, the selectivity ratio was 1140.
With `CN1CCN(CC2CCN(c3nccc4[nH]c(-c5cccc(OC(F)(F)F)c5)nc34)CC2)CC1`, the selectivity ratio turned out to be 47.
Turning to `CN1CCN(C2CCN(c3nccc4[nH]c(-c5ccc(F)c(F)c5)nc34)CC2)CC1`, the selectivity ratio was determined as 110.

Test system in a further data set: not listed separately
Put plainly: Cmax in Balb/C mouse at 2 mg/kg, iv by LC-MS/MS analysis. It is filed as ADME, organism-based. Also on record: route intravenous, dose 2 mg/kg. The conditions noted are these: in vivo. In short, it runs like this: (§1)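 Healthy Balb/c mice dosed i.v. or orally. Parameters come from non-compartmental analysis of compound concentration over time. […] Clearance is blood clearance (CL_b).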
Consider `Cn1ccnc1N1CCN(CC2CCN(c3nccc4[nH]c(-c5cc(F)cc(F)c5)nc34)CC2)CC1`, for which the concentration peaked (Cmax) at 1600 nM.

Test system in a further data set: not listed separately
Put plainly: Cmax in Balb/C mouse at 20 mg/kg, po by LC-MS/MS analysis. It is filed as ADME, organism-based. Also on record: route oral, dose 20 mg/kg. The conditions noted are these: in vivo. In short, it runs like this: as §1
As to `Cn1ccnc1N1CCN(CC2CCN(c3nccc4[nH]c(-c5cc(F)cc(F)c5)nc34)CC2)CC1`, the concentration peaked (Cmax) at 1700 nM.

Test system in the next data set: not listed separately
Put plainly: Tmax in Balb/C mouse at 20 mg/kg, po by LC-MS/MS analysis. The class given is ADME, organism-based. The settings on record: in vivo. The method, boiled down:
(§2)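 Healthy Balb/c mice were given the compound i.v. or orally. Parameters come from non-compartmental analysis: AUC from 0 h to t_last, blood clearance, volume at steady state, terminal half-life, Tmax. Oral bioavailability F is derived from the i.v. and p.o. data.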
For `Cn1ccnc1N1CCN(CC2CCN(c3nccc4[nH]c(-c5cc(F)cc(F)c5)nc34)CC2)CC1`, the time to peak (Tmax) stood at 2.3 h.

Test system in the next data set: not listed separately
Put plainly: Terminal half life in Balb/C mouse at 2 mg/kg, iv by LC-MS/MS analysis. It is filed as ADME, organism-based. The conditions noted are these: in vivo, read-out: beta t1/2 (converted). The method, boiled down: as §2
Consider `Cn1ccnc1N1CCN(CC2CCN(c3nccc4[nH]c(-c5cc(F)cc(F)c5)nc34)CC2)CC1`, for which the half-life was 12.2 h.

Test system in a further data set: not listed separately
Put plainly: Terminal half life in Balb/C mouse at 20 mg/kg, po by LC-MS/MS analysis. The class given is ADME, organism-based. The settings on record: in vivo, read-out: beta t1/2 (converted). The method, boiled down: as §2
For `Cn1ccnc1N1CCN(CC2CCN(c3nccc4[nH]c(-c5cc(F)cc(F)c5)nc34)CC2)CC1`, the half-life was 9.2 h.

Test system in the next data set: not listed separately
Put plainly: Clearance in Balb/C mouse blood at 2 mg/kg, iv by LC-MS/MS analysis. The class given is ADME, organism-based. The conditions noted are these: whole blood. In short, it runs like this: as §1
`Cn1ccnc1N1CCN(CC2CCN(c3nccc4[nH]c(-c5cc(F)cc(F)c5)nc34)CC2)CC1`: the clearance turned out to be 9 mL/min/kg.

Test system in a further data set: not listed separately
As to the kind of experiment: Volume of distribution at steady state in Balb/C mouse at 2 mg/kg, iv by LC-MS/MS analysis. The conditions noted are these: in vivo, read-out: Vdss. The class given is ADME, organism-based. In short, it runs like this:
as §2
For `Cn1ccnc1N1CCN(CC2CCN(c3nccc4[nH]c(-c5cc(F)cc(F)c5)nc34)CC2)CC1`, the Vd came to 6 L/kg.

Test system in another data set: not listed separately
Put plainly: AUC (0 to t) in Balb/C mouse at 2 mg/kg, iv by LC-MS/MS analysis. It is filed as ADME, organism-based. Details: dose 2 mg/kg. The conditions noted are these: in vivo. In short, it runs like this:
as §1
`Cn1ccnc1N1CCN(CC2CCN(c3nccc4[nH]c(-c5cc(F)cc(F)c5)nc34)CC2)CC1` came in with an AUCt of 7.88 µM·h.

Test system in a further data set: not listed separately
Put plainly: AUC (0 to t) in Balb/C mouse at 20 mg/kg, po by LC-MS/MS analysis. It is filed as ADME, organism-based. Also on record: dose 20 mg/kg. The conditions noted are these: in vivo. The method, boiled down: as §1
In turn, `Cn1ccnc1N1CCN(CC2CCN(c3nccc4[nH]c(-c5cc(F)cc(F)c5)nc34)CC2)CC1` yielded an AUCt of 19 µM·h.

Test system in the next data set: not listed separately
As to the kind of experiment: Oral bioavailability in Balb/C mouse at 20 mg/kg by LC-MS/MS analysis. The class given is ADME, organism-based. The conditions noted are these: in vivo. In short, it runs like this: as §2
`Cn1ccnc1N1CCN(CC2CCN(c3nccc4[nH]c(-c5cc(F)cc(F)c5)nc34)CC2)CC1` showed a bioavailability of 24%.

Test system in another data set: not listed separately
Put plainly: Ratio of unbound average drug concentration in Balb/c mouse at 20 mg/kg, po measured at 24 hrs to IC50 for antiplasmodial activity against multidrug-sensitive Plasmodium falciparum NF54 asexual blood stage assessed as reduction in parasite growth after 72 hrs by LDH assay. The conditions noted are these: in vivo. It is filed as organism-based.
Regarding `Cn1ccnc1N1CCN(CC2CCN(c3nccc4[nH]c(-c5cc(F)cc(F)c5)nc34)CC2)CC1`, the Ratio came to 1.5.

A word on the IC50: it is the concentration that gives 50% inhibition. As usually defined, the solubility (thermodynamic) is the concentration in solution at equilibrium with solid. As usually defined, the CC50 is the concentration that lowers cell viability or growth by half. The Cmax is the maximum level reached in the sampled fluid or tissue. In general, Tmax refers to the time at which the peak concentration occurs. Usually clearance stands for a measure of how efficiently the substance is removed, as volume per time. A lower clearance goes with inefficient removal. The bioavailability is dose-corrected exposure relative to a reference, in per cent. A low value points to little systemic uptake.

The record behind these values is ChEMBL document CHEMBL4699593, “Identification of 2,4-Disubstituted Imidazopyridines as Hemozoin Formation Inhibitors with Fast-Killing Kinetics and In Vivo Efficacy in the Plasmodium falciparum NSG Mouse Model” (J Med Chem, 2020).
